Mdm2-MdmX inh: disrupts the human Mdm2-MdmX interaction. O15151+Q00987. SaOS-2 split-luciferase Mdm2/MdmX complementation, luminescence. inhibition, % at 8 µM. 330,000 tested, 3% active;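 active = inhibition of at least 50% at 8 µM in the primary screen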
Target sequence (O15151 whole entry, looked up): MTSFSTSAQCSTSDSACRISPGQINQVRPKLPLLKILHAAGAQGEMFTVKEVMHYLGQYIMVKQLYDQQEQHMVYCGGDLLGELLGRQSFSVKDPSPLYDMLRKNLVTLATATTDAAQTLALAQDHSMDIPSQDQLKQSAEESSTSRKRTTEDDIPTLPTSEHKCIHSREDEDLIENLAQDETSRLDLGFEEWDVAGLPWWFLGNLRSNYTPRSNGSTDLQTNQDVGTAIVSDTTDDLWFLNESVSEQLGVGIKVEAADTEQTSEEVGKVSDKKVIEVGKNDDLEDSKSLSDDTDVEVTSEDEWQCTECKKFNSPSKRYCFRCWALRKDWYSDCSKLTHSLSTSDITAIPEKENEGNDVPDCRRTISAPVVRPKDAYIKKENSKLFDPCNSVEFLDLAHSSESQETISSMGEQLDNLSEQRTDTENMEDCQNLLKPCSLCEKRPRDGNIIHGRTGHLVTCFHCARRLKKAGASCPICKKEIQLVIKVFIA
Target sequence (Q00987 whole entry, looked up): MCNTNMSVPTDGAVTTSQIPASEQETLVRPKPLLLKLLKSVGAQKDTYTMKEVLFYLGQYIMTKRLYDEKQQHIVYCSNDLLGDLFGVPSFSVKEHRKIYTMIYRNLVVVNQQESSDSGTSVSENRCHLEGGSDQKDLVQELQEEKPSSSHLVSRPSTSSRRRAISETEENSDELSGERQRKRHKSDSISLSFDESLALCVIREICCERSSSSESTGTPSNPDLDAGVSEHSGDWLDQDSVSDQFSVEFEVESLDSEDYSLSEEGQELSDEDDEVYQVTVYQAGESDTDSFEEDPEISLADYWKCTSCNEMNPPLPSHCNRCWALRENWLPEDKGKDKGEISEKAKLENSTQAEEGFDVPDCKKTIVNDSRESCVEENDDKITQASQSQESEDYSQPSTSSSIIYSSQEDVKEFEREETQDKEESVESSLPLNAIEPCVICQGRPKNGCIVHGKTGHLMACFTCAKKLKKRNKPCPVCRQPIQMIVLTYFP
CHOP UPR activ: activators of apoptotic arm of unfolded protein response (CHOP); CHO-CHOP luciferase reporter, UPR activation, luminescence; percent of tunicamycin response over DMSO baseline; activation, % at 10 µM; 330,000 tested, 0.34% active; AID 449763;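 active = at 10 µM dose, activation of 40% or more, normalized to positive control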
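System: CHO-CHOP luciferase reporter cell line | Buffer or medium: F12 medium containing 10% fetal bovine serum | Doses: One dose, 10 µM in 0.5% DMSO | Times: 6 h compound exposure at 37 °C after overnight seeding | Signal: Luciferase luminescence | Read-out: % activation vs tunicamycin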
SKKanGAS inh: blocks kanamycin growth of S. pyogenes SKKanGAS strain; BacTiter-Glo, 6 h; inhibition, % at 7.5 µM; 300,000 tested, 1.3% active; AID 1662;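 active = mean replicate score, as percent of positive control median, at least 50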;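 note: strain carries kanamycin resistance gene driven by streptokinase promoter and grows in 40 µg/ml kanamycin; loss of luminescence reflects streptokinase promoter inhibition or plain growth inhibition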
Beta cell apopt: blocks beta cell apoptosis. 300,000 tested, 0.8% active. protection from apoptosis, % (concentration not given with the values). INS-1E cytokine-induced death, ATP luminescence, 48 h; percent of positive-control rescue, neutral wells zero;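 active = Every replicate reaches about 75%, or at least half do and their mean reaches it too, limit read from the data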;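 note: higher means more ATP so stronger rescue from cytokine killing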
UPR XBP1 act: activators of adaptive arm of unfolded protein response (XBP1); CHO-XBP1 luciferase reporter, IRE1-XBP1 UPR activation, luminescence; percent of tunicamycin response, DMSO as zero; activation, % at 20 µM; 330,000 tested, 0.33% active;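 active = versus positive control, 20 µM dose yields 30% or more activation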
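Test system: CHO-XBP1 luciferase reporter cells | Buffer or medium: Serum-containing F12 medium, 10% FBS | Schedule: 6 h compound exposure at 37 °C, 5% CO2 | Detection: Steady-Glo luciferase glow luminescence, 10 min after reagent addition | Read-out basis: Activation, % of tunicamycin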
CSC inhib: blocks cancer stem cells. cancer stem cell-like cells viability, luminescence. inhibition, % at 7.5 µM. 300,000 tested, 1.1% active; in the data active = inhibition above about 75%; tested in HMLE shEcad cells
Each line names hits and unclear results; the compound was inactive in the other large screens. In the library only some 4.8% were active in any assay of this set; here they are far more common.

COc1cccc(/C=C/c2nc3c(cnn3-c3ccccc3)c(=O)[nH]2)c1	none
CCOc1ccc2nc(NC(=O)c3cccc(-c4cc5ccccc5oc4=O)c3)sc2c1	Beta cell apopt 80.8 (no result: Mdm2-MdmX inh, CHOP UPR activ, UPR XBP1 act)
CCc1ccc2[nH]c(=O)c(C3C(C#N)=C(N)Oc4c3ccc3cccnc43)cc2c1 (stereo not given)	SKKanGAS inh 58, Beta cell apopt 94, CSC inhib 97
COc1cc(NC(=O)COc2cc(O)c3c(c2)OC(C)(C)CC3=O)cc(OC)c1OC	Beta cell apopt 110
Cc1nc(Nc2ccccc2)sc1C(=O)c1ccccc1	none (no result: Beta cell apopt, CSC inhib)
CC(=O)[C@@]1(O)C(C)CC2C3C=C(C)C4=Cc5c(cnn5-c5ccccc5)C[C@]4(C)C3C(O)C[C@@]21C (stereo not given in full)	SKKanGAS inh 64, CSC inhib 100 (no result: Mdm2-MdmX inh, CHOP UPR activ, UPR XBP1 act)
O=C(NNC(=S)NC(=O)c1ccc(Br)cc1)c1ccc([N+](=O)[O-])cc1	SKKanGAS inh 100
c1ccc2c(c1)OCC(CNc1ncnc3sccc13)O2 (stereo not given)	Beta cell apopt 107 (no result: Mdm2-MdmX inh, CHOP UPR activ, UPR XBP1 act)
COc1cccc(N2C(N)=NC(N)=NC2(C)C)c1	SKKanGAS inh 95.2
COc1cc(C(=O)Nc2cccc3c2CCCC3)cc(OC)c1OC	none
Cc1noc(C)c1COC(=O)c1csc2c1CCCC2	none (no result: SKKanGAS inh, Beta cell apopt, CSC inhib)
Cc1ccc2c(c1)N(C(=O)CCC(=O)NCCCN1CCC(Cc3ccccc3)CC1)CCO2	Beta cell apopt 99
O=C1Nc2cc(C(=O)N3CCc4ccccc4C3)ccc2S/C1=C\c1ccccc1	CSC inhib 118.3
Cc1ccc(-n2cc(CN3CCC(CO)(Cc4ccccc4)CC3)cn2)cc1	none
O=C(Cc1ccccc1)Nn1c(O)c(/C=C2\C=Nc3ccccc32)sc1=S	SKKanGAS inh 50 (no result: Mdm2-MdmX inh, CHOP UPR activ, UPR XBP1 act)
Fc1ccc(CN(Cc2ccccc2)C(c2cccs2)c2nnnn2C2CCCCC2)cc1 (stereo not given)	Beta cell apopt 94
Clc1ccccc1CN(Cc1ccccc1)c1ncnc2nc[nH]c12	SKKanGAS inh 50.8
CN(C)CCCNC(=O)C[C@H]1C[C@H](C(=O)N2CCCCC2)[C@@]2(C)c3[nH]c4cc(-c5ccco5)ccc4c3CCN2C1=O	none (no result: SKKanGAS inh, Beta cell apopt, CSC inhib)
CC(C)c1c(C(=O)N/N=C/c2cccc(OCc3ccc(F)cc3)c2)nnn1-c1nonc1N	SKKanGAS inh 87
CCN(CC)c1ccc2cc(S(=O)(=O)c3ccc(C)cc3)c(=O)oc2c1	CSC inhib 99
CCc1cc(=O)oc2cc(C)cc(OCC(=O)N3CCC(C(=O)NC(C)C)(c4ccccc4)CC3)c12	none (no result: Beta cell apopt)
CCOc1ccc(/C=N/NC(=O)c2[nH]c3ccc(C)cc3c2C)cc1	none
CC(/C=C/c1ccccc1)=N/NC(=O)c1cccc(Br)c1	SKKanGAS inh 87.2
CCOC(=O)c1cccc(N2C(N)=NC(N)=NC2(C)C)c1	SKKanGAS inh 90.8
COc1cc(/C=C2\C(C)=C(C#N)c3nc(N)c(C#N)c(C)c32)ccc1OCC(=O)O	none
O=c1[nH]c(NNC(=S)NC2CCCCC2)nc2c1C1(CCCC1)Cc1ccccc1-2	SKKanGAS inh 74, CSC inhib inconclusive
CSCCC(NC(=O)c1ccc([N+](=O)[O-])cc1Cl)C(=O)OC1CCCCC1=O (stereo not given)	none
CC(C)c1nc2sc3ccccc3c(=O)c2c(=O)n1Cc1ccccc1	CSC inhib 77
COc1ccc(-c2csc(NS(=O)(=O)c3ccc([N+](=O)[O-])cc3)n2)cc1	none
Cc1cc(Oc2ccc(-c3ccccc3)cc2)nc(N2CCOCC2)n1	SKKanGAS inh 54.0
O=C(N/N=C/c1ccccc1O)c1ccc2c(c1)OCO2	SKKanGAS inh 105, Beta cell apopt 95
Cc1ccc(NC(=O)CNC(=O)c2ccc(Br)o2)nc1	none
Cc1c(NC(=O)C(C)OC(=O)c2cccnc2Cl)c(=O)n(-c2ccccc2)n1C (stereo not given)	none (no result: SKKanGAS inh)
O=C(CNC(=O)c1ccccc1Br)N/N=C\c1cc([N+](=O)[O-])cc(Br)c1O	SKKanGAS inh 58.7
CCNC(=S)NNC(=O)c1cc(-c2ccc(OC)cc2)nc2ccccc12	none
CCCCCC(=O)NNC(=O)c1c(O)c2ccccc2n(CC)c1=O	SKKanGAS inh 94
CC1CCCC(NC(=O)CN2C(=O)NC(c3ccccc3)(c3ccccc3)C2=O)C1C (stereo not given)	none (no result: SKKanGAS inh, Beta cell apopt, CSC inhib)

Compound activity from PubChem.
